pIC50, pKi: −log10 of the molar value. Bridge positions count the residues as written; N and C are the ends. Square brackets hold non-standard residues; d marks the D form. Peptide text beside a SMILES is read from it. * marks the point of attachment. Arg(Me2s) = CN=C(NC)NCCC[C@H](N)C(=O)O; Arg(Me) = CNC(=N)NCCC[C@H](N)C(=O)O; d(αMeK) = C[C@@](N)(CCCCN)C(=O)O; dPhg = N[C@@H](C(=O)O)c1ccccc1; dOrn = NCCC[C@@H](N)C(=O)O; dDab = NCC[C@@H](N)C(=O)O; Isobutyryl = CC(C)C(=O)*; dDap = NC[C@@H](N)C(=O)O; Abu = CC[C@H](N)C(=O)O

Data set [1] can be described thus: Inhibition of 5-FAM tracer binding to WDR5 delta23 mutant (24 to 334 residues) (unknown origin) expressed in Escherichia coli Rosetta 2 (DE3) cells after 3 hrs by fluorescence polarization assay. Further details: species or system Homo sapiens. On the technique in general: Polarisation of emitted light reports the rotation of a fluorescent probe.
Data set [2] addresses MLL1-ASH2L/RbBP5/WDR5/DPY30 (Homo sapiens, UniProt P61964). The experiment in a line: Inhibition of human N-terminal GST-tagged MLL1 (3735 to 3973 residues) interaction with human full length N-terminal 6xHis-tagged ASH2L/N-terminal 6xHis-tagged human full length RbBP5/human N-terminal 6xHis-tagged WDR5/human full length N-terminal 6xHis-tagged DPY30 assessed as decrease in H3K4me1-2 methylation preincubated for 30 mins followed by SAM/nucleosome mixture addition measured after 120 mins in absence of light by AlphaLISA assay. In kind it is protein assay. In general terms: Bead proximity is the source of the signal in Alpha formats.

The subject of a further data set is MV4-11. The experiment in a line: Cytotoxicity against human MV4-11 cells harboring MLL-AF4 fusion protein assessed as cell growth inhibition after 4 days by WST8 assay. In kind it is functional, cell-based. The conditions noted are these: MV4-11, 96 h. In outline: (§1)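 Cells (MOLM-13 with MLL-AF9, MV4-11 with MLL-AF4, HL-60 with no MLL fusion) seeded at 1 × 10^4 cells/well and exposed to a range of inhibitor concentrations for 4 days, with 0.2% DMSO final in the medium. Viability was read by WST-8 kit. Three independent experiments, each in triplicate.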
Background: Tetrazolium dyes change colour on reduction, which living cells bring about.

For the next data set, the system named is HL-60. The experiment in a line: Cytotoxicity against human HL60 cells lacking MLL translocation assessed as cell growth inhibition after 4 days by WST8 assay. The conditions noted are these: HL-60, 96 h. In kind it is cell-based. Summed up: as §1
The subject of another data set is MOLM-13. The experiment in a line: Cytotoxicity against human MOLM13 cells harboring MLL-AF9 fusion protein assessed as cell growth inhibition after 4 days by WST8 assay. In kind it is functional, cell-based. The settings on record: MOLM-13, 96 h. In outline:
as §1

The nature of data set [3]: Half life in rat microsomes. The data set is classed as ADME, Microsome.
Data set [4] is described as follows: Half life in human microsomes. In kind it is ADME, Microsome.
Data set [5] can be described thus: Selectivity ratio of IC50 for human HL60 cells lacking MLL translocation to IC50 for human MOLM13 cells harboring MLL-AF9 fusion protein.
Data set [6] can be described thus: Half life in mouse microsomes. The data set is classed as ADME, Microsome.
Data set [7] can be described thus: Selectivity ratio of IC50 for human HL60 cells lacking MLL translocation to IC50 for human MV4-11 cells harboring MLL-AF4 fusion protein.

As to `CC[C@@H]1NC(=O)[C@H](CCCNC(=N)NC)NC(=O)[C@](C)(NC(=O)C(C)C)CCCCNC(=O)[C@@H](c2ccccc2)NC1=O` (Isobutyryl-[d(αMeK)][Arg(Me)][Abu][dPhg]; lactam 1-C), the pIC50 (in general, the IC50 on a negative log10 scale, so that one unit is a factor of ten) in [1] is 8.96; in data set [2], 6.34; with MV4-11 it was 5.37; in the data set with HL-60, less than 4.00; with MOLM-13, 5.44. In [1], the pKi (as a rule, the negative decadic logarithm of the Ki, by convention in mol/L) was greater than 9.00.

Regarding `CC[C@@H]1NC(=O)[C@H](CCCNC(=N)N)NC(=O)[C@](C)(NC(=O)C(C)C)CCCNC(=O)[C@@H](c2ccccc2)NC1=O.O=C(O)C(F)(F)F`, the half-life in data set [3], in [4] and in data set [6] was greater than 1 h in each case. Moreover, the pIC50 in data set [1] is 9.01; in data set [2], 7.07; in the data set on MV4-11 it was 5.89; with HL-60, 4.33; with MOLM-13, 5.89. In data set [1], the pKi was greater than 9.00. The “Ratio IC50” value in data set [5] and in data set [7] was greater than 30 in each case.

On to `CCC(CC)(NC(=O)C(C)C)C(=O)N[C@@H](CCCNC(=N)N)C(=O)NC1(C(=O)NC(c2ccccc2)c2ccccc2)CCCC1`, for which the half-life (as a rule, the time in which the quantity being followed falls by half) was 0.567 h in data set [3], 0.0667 h in data set [4] and 0.733 h in data set [6].

As for `CC[C@@H]1NC(=O)[C@H](CCCNC(=N)N)NC(=O)[C@](C)(NC(=O)C(C)C)CCCCCNC(=O)[C@@H](c2ccccc2)NC1=O`, the pIC50 was 8.59 in data set [1]; 5.82 in data set [2]; 4.82 in the data set with MV4-11; less than 4.00 in the data set with HL-60; 4.42 in the data set with MOLM-13. For the same compound, the negative-log Ki (pKi) in data set [1] was greater than 9.00.

Take `CC[C@@H]1NC(=O)[C@H](CCCNC(=N)N)NC(=O)[C@H](NC(=O)C(C)C)CCCCNC(=O)[C@@H](c2ccccc2)NC1=O` (Isobutyryl-[dK]R[Abu][dPhg]; lactam 1-C): the pIC50 in [1] was 6.53; in data set [2], less than 5.00; in the data set with MV4-11, less than 4.00; in the data set on HL-60, less than 4.00; in the data set with MOLM-13 it was less than 4.00. For the same compound, in [1], the pKi is 7.22.

As to `CC[C@H]1NC(=O)[C@@H](CCCNC(=N)N)NC(=O)[C@@](C)(NC(=O)C(C)C)CCCCNC(=O)[C@H](c2ccccc2)NC1=O`, the pIC50 in the data set with MV4-11, with HL-60 and with MOLM-13 was less than 4.00 each time.

Take `CC[C@@H]1NC(=O)[C@H](CCCNC(=N)N)NC(=O)[C@H](NC(=O)C(C)C)CCNC(=O)[C@@H](c2ccccc2)NC1=O` (Isobutyryl-[dDab]R[Abu][dPhg]; lactam 1-C): the pIC50 in [1] is 8.21; in [2] it was 5.74; in the data set on MV4-11, 4.36; in the data set on HL-60 it was less than 4.00; in the data set with MOLM-13, 4.37. The same compound had a pKi in data set [1] of 9.10.

Turning to `CC[C@@H]1NC(=O)[C@H](CCCN/C(=N/C)NC)NC(=O)[C@](C)(NC(=O)C(C)C)CCCCNC(=O)[C@@H](c2ccccc2)NC1=O` (Isobutyryl-[d(αMeK)][Arg(Me2s)][Abu][dPhg]; lactam 1-C), the pIC50 in [1] is 8.62; in data set [2], 5.90; with MV4-11, 4.82; in the data set with HL-60 it was 4.07; in the data set on MOLM-13, 4.50. In data set [1], this compound gave a pKi greater than 9.00.

In the case of `CC[C@@H]1NC(=O)[C@H](CCCNC(=N)N)NC(=O)[C@](C)(NC(=O)C(C)C)CCCCNC(=O)[C@@H](c2ccccc2)NC1=O.O=C(O)C(F)(F)F`, the half-life in data set [3], in data set [4] and in data set [6] was greater than 1 h each time. The pIC50 in the data set on HL-60 is less than 4.00.

For `CC[C@@H]1NC(=O)[C@H](CCCNC(=N)N)NC(=O)[C@H](NC(=O)C(C)C)CCCNC(=O)[C@@H](c2ccccc2)NC1=O` (Isobutyryl-[dOrn]R[Abu][dPhg]; lactam 1-C), the pIC50 in [1] is 6.79; in data set [2] it was less than 5.00; with MV4-11, less than 4.00; with HL-60 it was less than 4.00; in the data set with MOLM-13, less than 4.00. In data set [1], this compound showed a pKi of 7.48.

For the compound `CC[C@@H]1NC(=O)[C@H](CCCNC(=N)NC)NC(=O)[C@](C)(NC(=O)C(C)C)CCNC(=O)[C@H](c2ccccc2)NC1=O`, the pIC50 was 8.70 in data set [1], 6.32 in data set [2], 4.46 with MV4-11 and 4.84 in the data set with MOLM-13. This compound also had a pKi in data set [1] greater than 9.00.

In the case of `CC[C@@H]1NC(=O)[C@H](CCCNC(=N)N)NC(=O)[C@](C)(NC(=O)C(C)C)CCCCN(C)C(=O)[C@@H](c2ccc(Cl)cc2)NC1=O.O=C(O)C(F)(F)F`, the half-life in [3], in data set [4] and in data set [6] was greater than 1 h in each case. Further, the negative-log IC50 (pIC50) in data set [1] is 8.82; in [2], 6.91. The compound further gave a pKi in data set [1] greater than 9.00.

Take `CC[C@@H]1NC(=O)[C@H](CCCNC(=N)N)NC(=O)[C@](C)(NC(=O)C(C)C)CCNC(=O)[C@@H](c2ccccc2)NC1=O.O=C(O)C(F)(F)F`: the half-life in data set [3], in data set [4] and in [6] was greater than 1 h throughout. Besides, the pIC50 in data set [1] is 8.97; in data set [2] it was 7.90; in the data set with MV4-11, 6.34; with HL-60 it was 4.76; in the data set on MOLM-13, 6.55. The compound further showed a pKi in [1] greater than 9.00. Further, the “Ratio IC50” value in data set [5] and in data set [7] was greater than 30 in each case.

As to `CC[C@@H]1NC(=O)[C@H](CCCNC(=N)N)NC(=O)[C@](C)(NC(=O)C(C)C)CCCCN(C)C(=O)[C@@H](c2ccccc2)NC1=O.O=C(O)C(F)(F)F`, the half-life in data set [3], in [4] and in [6] was greater than 1 h in each case. The pIC50 in data set [1] is 8.80; in data set [2], 6.72. The pKi in data set [1] was greater than 9.00.

Take `CC[C@@H]1NC(=O)[C@H](CCCNC(=N)N)NC(=O)[C@](C)(NC(=O)C(C)C)CCCCN(C)C(=O)[C@@H](c2ccc(F)cc2)NC1=O.O=C(O)C(F)(F)F`: the half-life in data set [3], in data set [4] and in data set [6] was greater than 1 h each time. Also, the pIC50 in data set [1] was 8.80; in data set [2], 6.86; in the data set on MV4-11, 5.28; with HL-60, 4.22; in the data set on MOLM-13, 4.79. The same compound had a pKi in data set [1] greater than 9.00.

On to `CC[C@@H]1NC(=O)[C@H](CCCNC(=N)N)NC(=O)[C@H](NC(=O)C(C)C)CNC(=O)[C@@H](c2ccccc2)NC1=O` (Isobutyryl-[dDap]R[Abu][dPhg]; lactam 1-C), for which, in [1], the pIC50 is 5.92 and the pKi is 6.62. In addition, the pIC50 in data set [2] is less than 5.00.

These data come from ChEMBL document CHEMBL4014355 (J Med Chem, 2017).
